Activity calls are given as the source filed them. No cut-off for these calls is given here.
Key:
Mus musculus [1] = experiment: In vivo activation of ETS1 in BALB/c mouse xenografted with human MDA-MB-468 cells assessed as increase in ETS1 phosphorylation at Thr38 residue at 50 mg/kg, ip administered every 2 days for 34 days measured post-last dose by Western blot analysis; type: functional, organism-based
MDA-MB-468 [2] = experiment: Activation of ERK in human MDA-MB-468 cells assessed as increase in ERK autophosphorylation at T202 residue at 1 uM measured after 6 to 72 hrs by Western blot analysis; type: cell-based
In short: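 MDA-MB-468 cells seeded in six-well plates, incubated overnight, then treated for 6 h, with 1‰ (v/v) DMSO medium as control. Lysates cleared at 4 °C, protein quantified by BCA, resolved by 8-12% SDS-PAGE and transferred to PVDF. Membranes blocked in 5% BSA/TBST, probed with primary antibodies (pERK-Thr202, total ERK, cleaved PARP, β-actin) and HRP secondary. ECL detection, band densitometry.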

MDA-MB-468 [3] = experiment: Inhibition of PI3K in human MDA-MB-468 cells assessed as reduction in pS6 phosphorylation at S240 residue at 1 uM measured after 6 to 72 hrs by Western blot analysis; type: cell-based
In short: (§1)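 MDA-MB-468 cells seeded overnight, then exposed for 6 h; control medium contained 1‰ DMSO. Lysates run on 8–12% SDS-PAGE and transferred to PVDF. Blots blocked in 5% BSA/TBST and probed for pAKT-Ser473/total AKT or pS6-Ser240/total S6, with β-actin as loading control. HRP secondary with ECL detection; bands quantified by densitometry. Three independent experiments.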

HCC1937 = experiment: Potency index, ratio of BKM120 IC50 to test compound IC50 for antiproliferative activity against human HCC1937 cells; type: functional
[4] = target: Phosphatidylinositol 4,5-bisphosphate 3-kinase catalytic subunit delta isoform (Homo sapiens, UniProt O00329); experiment: Inhibition of PI3Kdelta (unknown origin) using PIP2 as substrate measured after 2 hrs by ADP-glo plus luminescence assay
Sequence of Phosphatidylinositol 4,5-bisphosphate 3-kinase catalytic subunit delta isoform (O00329 whole entry, canonical isoform): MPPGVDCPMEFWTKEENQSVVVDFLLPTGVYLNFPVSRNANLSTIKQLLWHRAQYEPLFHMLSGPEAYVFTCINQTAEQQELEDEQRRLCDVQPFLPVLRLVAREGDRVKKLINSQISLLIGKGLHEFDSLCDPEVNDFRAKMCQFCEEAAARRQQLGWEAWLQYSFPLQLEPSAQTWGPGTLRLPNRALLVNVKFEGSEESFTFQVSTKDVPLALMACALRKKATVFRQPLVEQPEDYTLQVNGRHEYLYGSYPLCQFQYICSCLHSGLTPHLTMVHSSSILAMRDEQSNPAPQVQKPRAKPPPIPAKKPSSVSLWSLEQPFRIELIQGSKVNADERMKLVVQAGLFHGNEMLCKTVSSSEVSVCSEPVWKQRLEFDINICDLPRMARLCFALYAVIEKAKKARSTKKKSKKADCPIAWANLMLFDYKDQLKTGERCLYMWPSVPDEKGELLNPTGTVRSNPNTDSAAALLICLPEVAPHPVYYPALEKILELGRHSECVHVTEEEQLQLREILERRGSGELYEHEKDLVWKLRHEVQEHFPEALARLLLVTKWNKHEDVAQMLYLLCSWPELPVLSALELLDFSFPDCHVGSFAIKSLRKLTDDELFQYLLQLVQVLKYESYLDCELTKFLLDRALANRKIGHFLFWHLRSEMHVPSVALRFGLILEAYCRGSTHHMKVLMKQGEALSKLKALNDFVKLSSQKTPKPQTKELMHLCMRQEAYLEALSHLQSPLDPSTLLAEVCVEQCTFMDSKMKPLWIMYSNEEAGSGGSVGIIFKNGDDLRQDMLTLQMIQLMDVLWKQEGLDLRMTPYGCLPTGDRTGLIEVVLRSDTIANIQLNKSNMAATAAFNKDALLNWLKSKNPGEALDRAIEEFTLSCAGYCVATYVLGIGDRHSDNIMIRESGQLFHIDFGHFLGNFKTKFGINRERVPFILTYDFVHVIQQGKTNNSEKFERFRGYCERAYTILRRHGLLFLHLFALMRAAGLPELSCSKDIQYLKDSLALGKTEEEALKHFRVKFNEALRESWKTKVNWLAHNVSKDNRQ
In short: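 ADP-Glo Plus luminescence assay in 50 µL of 10 mM Tris-HCl pH 7.5 with 25 µM ATP, 9.75 µM PIP2, 4 mM MgCl2, 50 mM NaCl, 0.05% Chaps, 1 mM DTT, 5% glycerol and 2% DMSO. Enzyme: PI3Kα and β at 60 ng/mL, δ at 45 ng/mL. Ten-point 3-fold dilutions from 1 µM. Incubation at room temperature for 1 h (α, β) or 2 h (δ). IC50 by nonlinear regression.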

Mus musculus [5] = experiment: In vivo inhibition of PI3K in BALB/c mouse xenografted with human MDA-MB-468 cells assessed as reduction in AKT phosphorylation at S473 residue at 50 mg/kg, ip administered every 2 days for 34 days measured post-last dose by Western blot analysis; type: functional, organism-based
[6] = target: Phosphatidylinositol 4,5-bisphosphate 3-kinase catalytic subunit beta isoform (Homo sapiens, UniProt P42338); experiment: Inhibition of PI3Kbeta (unknown origin) using PIP2 as substrate measured after 1 hr by ADP-glo plus luminescence assay
Sequence of Phosphatidylinositol 4,5-bisphosphate 3-kinase catalytic subunit beta isoform (P42338 whole entry, canonical isoform): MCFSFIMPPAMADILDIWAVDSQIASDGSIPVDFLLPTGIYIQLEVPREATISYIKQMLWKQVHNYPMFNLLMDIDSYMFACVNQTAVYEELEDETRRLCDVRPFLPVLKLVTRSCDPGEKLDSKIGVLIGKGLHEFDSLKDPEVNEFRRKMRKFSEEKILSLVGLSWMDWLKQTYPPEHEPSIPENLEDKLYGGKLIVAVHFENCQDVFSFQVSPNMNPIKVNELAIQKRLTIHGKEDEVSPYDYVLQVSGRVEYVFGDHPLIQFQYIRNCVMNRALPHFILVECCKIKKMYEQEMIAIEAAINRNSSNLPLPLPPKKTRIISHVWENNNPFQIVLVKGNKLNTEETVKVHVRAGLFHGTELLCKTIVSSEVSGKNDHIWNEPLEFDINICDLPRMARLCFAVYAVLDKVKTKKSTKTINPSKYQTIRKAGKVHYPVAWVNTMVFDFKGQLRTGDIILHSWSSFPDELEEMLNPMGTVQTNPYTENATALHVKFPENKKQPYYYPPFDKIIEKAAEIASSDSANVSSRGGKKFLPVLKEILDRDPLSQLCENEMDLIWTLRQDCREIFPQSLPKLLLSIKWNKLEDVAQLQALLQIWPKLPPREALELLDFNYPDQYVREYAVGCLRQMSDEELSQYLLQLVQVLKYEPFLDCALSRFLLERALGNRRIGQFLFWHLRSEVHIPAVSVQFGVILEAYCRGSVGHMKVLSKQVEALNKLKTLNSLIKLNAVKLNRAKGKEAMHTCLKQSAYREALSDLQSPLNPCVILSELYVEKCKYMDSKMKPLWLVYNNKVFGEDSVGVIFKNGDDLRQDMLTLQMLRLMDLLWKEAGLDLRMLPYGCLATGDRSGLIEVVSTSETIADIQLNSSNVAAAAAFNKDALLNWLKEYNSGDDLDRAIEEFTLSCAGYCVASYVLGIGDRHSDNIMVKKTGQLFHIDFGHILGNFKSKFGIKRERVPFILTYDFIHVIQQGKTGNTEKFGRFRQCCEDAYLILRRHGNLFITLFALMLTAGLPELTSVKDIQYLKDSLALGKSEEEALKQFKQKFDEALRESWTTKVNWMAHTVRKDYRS

MDA-MB-468 [7] = experiment: Inhibition of PI3K in human MDA-MB-468 cells assessed as reduction in AKT phosphorylation at S473 residue at 1 uM measured after 6 to 72 hrs by Western blot analysis; type: cell-based; in short: as §1
MDA-MB-468 [8] = experiment: Inhibition of PI3K in human MDA-MB-468 cells assessed as increase in gammaH2AX foci formation at 1 uM measured after 72 hrs by DAPI staining based immunofluorescence microscopic analysis; type: cell-based
In short: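 MDA-MB-468 cells on coverslips given drugs for 72 h. Fixed in 3% formaldehyde, permeabilized with 0.1% Triton X-100, blocked in 10% FBS/PBS, then rabbit anti-γH2AX (Ser139) overnight at 4 °C. Secondary antibody and DAPI stain followed. About 200 cells scored for foci; a cell was positive with more than 5 foci. Three independent experiments.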

MDA-MB-468 [9] = experiment: Potency index, ratio of BKM120 IC50 to test compound IC50 for antiproliferative activity against human MDA-MB-468 cells; type: functional
MDA-MB-468 [10] = experiment: Antitumor activity against human MDA-MB-468 cells xenografted in BALB/c mouse assessed as tumor growth inhibition at 50 mg/kg, ip administered every 2 days for 34 days and measured at 2 days interval during compound dosing relative to control; type: functional; settings: MDA-MB-468, ip, read-out: TGI
SW-620 = experiment: cells; settings: Homo sapiens, SW-620, 168 h, read-out: pIC50 (converted)
MDA-MB-468 [11] = experiment: Induction of apoptosis in human MDA-MB-468 cells assessed as necrotic cells at 1 uM measured after 72 hrs in presence of PARP inhibitor olaparib by Annexin V-FITC/propidium iodide staining based flow cytometry (reference value: 0.13%); type: functional
Ramos = experiment: cells; settings: Homo sapiens, 168 h, read-out: pIC50 (converted)
HCT-116 = experiment: cells; settings: Homo sapiens, HCT-116, 168 h, read-out: pIC50 (converted)
MDA-MB-468 [12] = experiment: Induction of DNA damage in human MDA-MB-468 cells at 1 uM measured after 72 hrs in presence of PARP inhibitor olaparib by comet assay; type: functional, cell-based
In short: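 MDA-MB-468 cells treated for 72 h, harvested and run in a neutral comet assay. Ethidium bromide staining after electrophoresis. About 200 cell images per group analysed with CASP. DNA damage scored as tail intensity (percentage DNA in tail) and olive tail moment. Mean ± SD of three independent experiments.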

MDA-MB-468 [13] = experiment: Inhibition of PI3K in human MDA-MB-468 cells assessed as reduction in BRCA2 mRNA level at 1 uM in presence of PARP inhibitor olaparib by Trizol reagent-based RT-PCR analysis; type: cell-based
In short: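 Total RNA from treated MDA-MB-468 cells extracted with TRIzol. BRCA1 or BRCA2 mRNA quantified by real-time PCR with GAPDH as internal control. Results given as fold change relative to the internal control. Mean ± SD of three independent experiments.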

A2780 = experiment: cells; settings: Homo sapiens, A2780, 168 h, read-out: pIC50 (converted)
MDA-MB-468 [14] = experiment: Inhibition of PI3K in human MDA-MB-468 cells assessed as reduction in RAD51 foci formation at 1 uM measured after 72 hrs in presence of PARP inhibitor olaparib by DAPI staining based immunofluorescence microscopic analysis; type: cell-based
In short: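 RAD51 foci in MDA-MB-468 cells on coverslips after 72 h drug exposure. Cells fixed (3% formaldehyde), permeabilized (0.1% Triton X-100), blocked in 10% FBS/PBS, incubated overnight at 4 °C with rabbit anti-RAD51 polyclonal, then secondary antibody plus DAPI. Foci and percent positive cells (>5 foci per cell) counted from about 200 cells. Mean ± SD of three independent experiments.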

Jurkat = experiment: cells; settings: Homo sapiens, 168 h, read-out: pIC50 (converted)
A549 = experiment: cells; settings: Homo sapiens, A549, 168 h, read-out: pIC50 (converted)
CAKI-1 = experiment: cells; settings: Homo sapiens, CAKI-1, 168 h, read-out: pIC50 (converted)

Q: With Nc1cc(C(F)(F)F)c(-c2nc3c(c(N4CCOCC4)n2)CCN(C(=O)c2cc(Cc4n[nH]c(=O)c5ccccc45)ccc2F)C3)cn1 as the compound, how does the Activity (Mus musculus [1]) read?
A: Its Activity is “Active”.

Q: What about the Activity (MDA-MB-468 [2]) of the same compound?
A: The Activity was “Active”.

Q: And the inhibition (MDA-MB-468 [3])?
A: The inhibition was “Active”.

Q: What about the “Ratio IC50” value (HCC1937) of the same compound?
A: Its value is “>=4”.

Q: And the IC50 [4]?
A: The IC50 was 7.41 nM.

Q: And the inhibition (Mus musculus [5])?
A: The inhibition was “Active”.

Q: What about the IC50 [6] of the same compound?
A: The IC50 was 288 nM.

Q: And the inhibition (MDA-MB-468 [7])?
A: Its inhibition is “Active”.

Q: And the inhibition (MDA-MB-468 [8])?
A: Its inhibition is “Active”.

Q: And the “Ratio IC50” value (MDA-MB-468 [9])?
A: The value was “>=4”.

Q: And the inhibition in vivo at 50 mg/kg (MDA-MB-468 [10])?
A: The inhibition in vivo at 50 mg/kg was 73.4%.

Q: With Nc1cc(C(F)(F)F)c(-c2cc(N3CCOCC3)nc(N3CCOCC3)n2)cn1 [BUPARLISIB] as the compound, how does the IC50 (SW-620) read?
A: Its IC50 is 3240 nM.

Q: And the Activity (MDA-MB-468 [11])?
A: Its Activity is 1.48%.

Q: What about the IC50 (Ramos) of the same compound?
A: The IC50 was 1170 nM.

Q: And the IC50 (HCT-116)?
A: The IC50 was 1230 nM.

Q: What about the Activity (MDA-MB-468 [12]) of the same compound?
A: Its Activity is “Active”.

Q: What about the inhibition (MDA-MB-468 [13]) of the same compound?
A: Its inhibition is “Active”.

Q: What about the IC50 (A2780) of the same compound?
A: Its IC50 is 347 nM.

Q: What about the inhibition (MDA-MB-468 [14]) of the same compound?
A: Its inhibition is “Active”.

Q: And the IC50 (Jurkat)?
A: The IC50 was 1290 nM.

Q: What about the IC50 (A549) of the same compound?
A: The IC50 was 646 nM.

Q: And the IC50 (CAKI-1)?
A: Its IC50 is 1860 nM.
